Assay results as given in ChEMBL document CHEMBL3797125, “Discovery of GluN2A-Selective NMDA Receptor Positive Allosteric Modulators (PAMs): Tuning Deactivation Kinetics via Structure-Based Design” (J Med Chem, 2016).
Calls of active or inactive are those of the source. The rule behind the calls is not given here.

What was measured:
[1] = target: T1, Glutamate receptor 2 (Homo sapiens, UniProt P42262); assay: Positive allosteric modulation of human GluA2 AMPAR flop isomer expressed in Dox-inducible cells measured every 5 mins by BD calcium indicator dye based-fluorescence analysis in presence of glutamate; format: cell-based
T1 sequence (P42262 whole entry): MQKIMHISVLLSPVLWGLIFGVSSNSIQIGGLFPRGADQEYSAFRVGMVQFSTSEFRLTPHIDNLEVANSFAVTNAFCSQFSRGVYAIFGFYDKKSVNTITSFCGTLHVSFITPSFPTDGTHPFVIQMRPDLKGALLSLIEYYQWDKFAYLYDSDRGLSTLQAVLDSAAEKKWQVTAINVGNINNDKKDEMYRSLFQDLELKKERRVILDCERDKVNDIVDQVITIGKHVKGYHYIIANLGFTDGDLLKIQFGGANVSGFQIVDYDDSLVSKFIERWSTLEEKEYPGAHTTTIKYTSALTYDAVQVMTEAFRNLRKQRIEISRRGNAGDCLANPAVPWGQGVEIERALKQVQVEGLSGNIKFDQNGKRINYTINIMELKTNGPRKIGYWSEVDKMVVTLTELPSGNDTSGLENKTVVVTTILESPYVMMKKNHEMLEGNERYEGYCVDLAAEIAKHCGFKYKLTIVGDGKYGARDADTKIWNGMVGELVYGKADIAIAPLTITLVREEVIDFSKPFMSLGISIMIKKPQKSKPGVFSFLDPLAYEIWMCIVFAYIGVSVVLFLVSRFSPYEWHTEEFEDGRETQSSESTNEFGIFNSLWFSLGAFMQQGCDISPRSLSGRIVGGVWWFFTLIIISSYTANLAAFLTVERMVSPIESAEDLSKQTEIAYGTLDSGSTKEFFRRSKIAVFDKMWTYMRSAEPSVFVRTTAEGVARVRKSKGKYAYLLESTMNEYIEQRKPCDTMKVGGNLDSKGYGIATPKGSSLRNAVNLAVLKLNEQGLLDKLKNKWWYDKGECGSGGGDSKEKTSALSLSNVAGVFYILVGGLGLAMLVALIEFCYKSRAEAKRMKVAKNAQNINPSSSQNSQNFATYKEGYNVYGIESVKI

[2] = target: Glutamate NMDA receptor; GRIN1/GRIN2B (Homo sapiens) (UniProt Q05586+Q13224); assay: Positive allosteric modulation of GluN1/GluN2B NMDAR (unknown origin) expressed in Dox-inducible cells at 125 uM measured every 5 mins by BD calcium indicator dye based-fluorescence analysis in presence of glutamate/glycine; format: cell-based
How it was run: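 Doxycycline-induced (2 µg/mL, overnight, 500 µM ketamine) GluN2B-containing NMDAR cells, loaded with calcium dye for 50 min; compound added at 2x in 2x EC30 Glu, with saturating Gly; fluorescence recorded over 5 min. Max potentiation at 125 µM reported where no EC50 obtained; 30% denotes baseline (EC30 Glu).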

[3] = target: T1, Glutamate receptor 2; assay: Positive allosteric modulation of human GluA2 AMPAR flop isomer expressed in Dox-inducible cells at 125 uM measured every 5 mins by BD calcium indicator dye based-fluorescence analysis in presence of glutamate; format: cell-based
[4] = target: T1, Glutamate receptor 2; assay: Positive allosteric modulation of human GluA2 AMPAR flip isomer expressed in Dox-inducible cells measured every 5 mins by BD calcium indicator dye based-fluorescence analysis in presence of glutamate; format: cell-based
[5] = Lipophilicity, logD of the compound at pH 7.4; format: physicochemical; details: buffer
[6] = target: T1, Glutamate receptor 2; assay: Positive allosteric modulation of human GluA2 AMPAR flip isomer expressed in Dox-inducible cells at 125 uM measured every 5 mins by BD calcium indicator dye based-fluorescence analysis in presence of glutamate; format: cell-based
[7] = target: T2, Glutamate NMDA receptor; GRIN1/GRIN2A (Homo sapiens, UniProt Q05586+Q12879); assay: Positive allosteric modulation of GluN1/GluN2A NMDAR (unknown origin) expressed in Dox-inducible cells at 125 uM measured every 5 mins by BD calcium indicator dye based-fluorescence analysis in presence of glutamate/glycine; format: cell-based
How it was run: (§1)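 GluN2A-containing NMDAR cell line, harvested, seeded, doxycycline 2 µg/mL overnight with 500 µM ketamine for protection, then washed and loaded with calcium dye for 50 min. Compound added at 2x concentration in 2x EC30 Glu (EC30 set daily from Glu dose-response); saturating Gly throughout; fluorescence recorded over 5 min.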

[8] = target: T2, Glutamate NMDA receptor; GRIN1/GRIN2A; assay: Positive allosteric modulation of GluN1/GluN2A NMDAR (unknown origin) expressed in Dox-inducible cells measured every 5 mins by BD calcium indicator dye based-fluorescence analysis in presence of glutamate/glycine; format: cell-based; how it was run: as §1
[9] = system: human MDR1 (P-gp); assay: Efflux ratio of permeability from basolateral to apical over apical to basolateral side in MDCK cells expressing human MDR1; format: ADME, cell-based, Canis lupus familiaris; details: dog
[10] = Protein binding in mouse brain; format: ADME, tissue-based; details: read-out: PB (converted)
[11] = Plasma protein binding in mouse; format: ADME, cell-free; details: read-out: PPB (converted)
[12] = target: Ionotropic glutamate receptor NMDA 1/2D (Homo sapiens, UniProt O15399+Q05586); assay: Positive allosteric modulation of GluN1/GluN2D NMDAR (unknown origin) expressed in Dox-inducible cells by BD calcium indicator dye based-fluorescence analysis in presence of glutamate/glycine
Sequence of Ionotropic glutamate receptor NMDA 1/2D (O15399 whole entry, other chains not shown): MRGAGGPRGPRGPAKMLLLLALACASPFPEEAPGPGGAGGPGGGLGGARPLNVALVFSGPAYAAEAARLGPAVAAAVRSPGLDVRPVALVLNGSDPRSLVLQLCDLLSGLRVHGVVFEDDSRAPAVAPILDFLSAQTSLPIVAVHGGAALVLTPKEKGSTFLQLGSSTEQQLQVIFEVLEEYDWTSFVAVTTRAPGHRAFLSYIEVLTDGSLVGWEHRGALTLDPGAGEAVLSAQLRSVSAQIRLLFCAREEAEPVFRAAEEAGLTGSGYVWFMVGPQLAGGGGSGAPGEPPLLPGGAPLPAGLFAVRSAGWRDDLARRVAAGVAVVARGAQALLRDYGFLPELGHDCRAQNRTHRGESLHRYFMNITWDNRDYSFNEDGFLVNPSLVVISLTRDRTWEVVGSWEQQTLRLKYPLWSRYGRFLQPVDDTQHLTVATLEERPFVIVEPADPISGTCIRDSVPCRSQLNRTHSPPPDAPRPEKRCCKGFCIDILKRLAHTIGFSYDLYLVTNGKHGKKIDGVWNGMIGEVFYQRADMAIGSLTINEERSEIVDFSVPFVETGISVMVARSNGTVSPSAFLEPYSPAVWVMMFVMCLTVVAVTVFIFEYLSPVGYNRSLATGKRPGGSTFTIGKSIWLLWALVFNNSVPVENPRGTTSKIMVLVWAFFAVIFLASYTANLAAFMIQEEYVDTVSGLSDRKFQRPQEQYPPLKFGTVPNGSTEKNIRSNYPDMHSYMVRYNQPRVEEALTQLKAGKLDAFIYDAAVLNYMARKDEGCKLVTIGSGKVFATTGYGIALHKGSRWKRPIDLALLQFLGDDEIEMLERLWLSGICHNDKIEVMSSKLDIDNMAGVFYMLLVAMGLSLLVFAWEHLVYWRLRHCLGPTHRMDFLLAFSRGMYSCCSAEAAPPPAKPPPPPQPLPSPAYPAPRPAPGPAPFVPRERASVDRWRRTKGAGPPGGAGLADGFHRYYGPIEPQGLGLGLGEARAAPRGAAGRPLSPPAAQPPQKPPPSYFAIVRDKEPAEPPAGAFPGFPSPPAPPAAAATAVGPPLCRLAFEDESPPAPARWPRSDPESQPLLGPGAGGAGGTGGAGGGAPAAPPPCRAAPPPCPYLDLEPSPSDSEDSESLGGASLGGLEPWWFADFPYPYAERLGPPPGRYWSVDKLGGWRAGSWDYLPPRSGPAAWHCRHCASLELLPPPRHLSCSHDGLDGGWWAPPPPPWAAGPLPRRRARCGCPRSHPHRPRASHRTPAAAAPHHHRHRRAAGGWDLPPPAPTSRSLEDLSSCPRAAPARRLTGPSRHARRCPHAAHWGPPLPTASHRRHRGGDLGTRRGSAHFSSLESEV

[13] = system: Plasma; assay: Fraction unbound in mouse plasma at 10 mg/kg, po measured at 1 hr; format: ADME, organism-based; details: in vivo
[14] = Blood clearance in mouse at 0.3 mg/kg, iv; format: ADME, organism-based
[15] = target: Ionotropic glutamate receptor NMDA 1/2C (Homo sapiens, UniProt Q05586+Q14957); assay: Positive allosteric modulation of GluN1/GluN2C NMDAR (unknown origin) expressed in Dox-inducible cells by BD calcium indicator dye based-fluorescence analysis in presence of glutamate/glycine
Sequence of Ionotropic glutamate receptor NMDA 1/2C (Q14957 whole entry, other chains not shown): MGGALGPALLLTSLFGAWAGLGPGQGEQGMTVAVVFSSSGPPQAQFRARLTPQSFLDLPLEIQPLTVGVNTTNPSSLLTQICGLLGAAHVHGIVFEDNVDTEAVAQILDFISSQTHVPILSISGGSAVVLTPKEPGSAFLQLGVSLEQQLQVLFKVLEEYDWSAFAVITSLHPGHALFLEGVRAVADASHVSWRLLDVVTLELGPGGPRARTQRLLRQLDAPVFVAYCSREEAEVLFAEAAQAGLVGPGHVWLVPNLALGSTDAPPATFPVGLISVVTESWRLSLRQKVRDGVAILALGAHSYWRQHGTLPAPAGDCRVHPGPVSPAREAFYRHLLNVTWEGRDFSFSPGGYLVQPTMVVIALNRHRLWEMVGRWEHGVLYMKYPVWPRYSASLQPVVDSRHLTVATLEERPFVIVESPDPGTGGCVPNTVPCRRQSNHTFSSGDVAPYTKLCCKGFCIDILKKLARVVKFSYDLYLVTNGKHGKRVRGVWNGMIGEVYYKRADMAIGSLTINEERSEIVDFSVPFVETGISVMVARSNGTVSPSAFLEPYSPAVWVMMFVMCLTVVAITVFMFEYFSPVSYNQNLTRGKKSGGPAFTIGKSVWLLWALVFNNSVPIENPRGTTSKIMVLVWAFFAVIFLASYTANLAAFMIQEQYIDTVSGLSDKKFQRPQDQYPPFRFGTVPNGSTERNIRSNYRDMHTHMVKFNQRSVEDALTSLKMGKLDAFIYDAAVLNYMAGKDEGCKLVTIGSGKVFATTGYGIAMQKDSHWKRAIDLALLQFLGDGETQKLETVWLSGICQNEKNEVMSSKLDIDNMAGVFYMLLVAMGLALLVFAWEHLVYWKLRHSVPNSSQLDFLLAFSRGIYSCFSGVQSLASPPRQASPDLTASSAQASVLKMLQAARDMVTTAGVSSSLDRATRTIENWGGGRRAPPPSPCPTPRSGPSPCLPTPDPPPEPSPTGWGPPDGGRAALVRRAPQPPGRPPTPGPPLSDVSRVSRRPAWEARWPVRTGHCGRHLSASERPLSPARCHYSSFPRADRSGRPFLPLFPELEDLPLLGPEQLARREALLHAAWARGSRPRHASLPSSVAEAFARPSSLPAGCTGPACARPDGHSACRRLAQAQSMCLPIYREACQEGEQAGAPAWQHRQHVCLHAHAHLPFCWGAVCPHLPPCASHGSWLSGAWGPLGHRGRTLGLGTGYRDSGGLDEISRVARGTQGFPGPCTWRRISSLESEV

[16] = Half life in mouse at 0.3 mg/kg, iv; format: ADME, organism-based; details: in vivo
[17] = Oral bioavailability in mouse at 10 mg/kg; format: ADME, organism-based; details: in vivo
[18] = organism: Homo sapiens; assay: Selectivity ratio of EC50 for human GluA2 AMPAR flop isomer to EC50 for GluN1/GluN2A NMDAR (unknown origin) expressed in Dox-inducible cells; format: cell-based
[19] = target: T2, Glutamate NMDA receptor; GRIN1/GRIN2A; assay: Positive allosteric modulation of GluN1/GluN2A NMDAR (unknown origin) expressed in CHO cells assessed as slowing of deactivation kinetics at 10 uM by whole-cell voltage clamp electrophysiological analysis; format: cell-based
[20] = target: T2, Glutamate NMDA receptor; GRIN1/GRIN2A; assay: Positive allosteric modulation of GluN1/GluN2A NMDAR (unknown origin) expressed in CHO cells assessed as slowing of deactivation kinetics at 100 uM by whole-cell voltage clamp electrophysiological analysis; format: cell-based
How it was run: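 Automated patch clamp of CHO cells expressing GluN1/GluN2A; sealed in high Mg2+ buffer, recorded whole-cell in zero Mg2+. Preincubation with PAM at 100 µM (or DMSO) plus 100 µM glycine for several minutes, then rapid switch to 100 µM glutamate and back. Tau from monoexponential fit of current decay; fold deactivation = PAM tau / vehicle tau.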

[21] = organism: Homo sapiens; assay: Selectivity ratio of EC50 for human GluA2 AMPAR flip isomer to EC50 for GluN1/GluN2A NMDAR (unknown origin) expressed in Dox-inducible cells; format: cell-based

| Compound | EC50 [1] [µM] | %max [2] [%] | %max [3] [%] | EC50 [4] [µM] | %max [6] [%] | %max [7] [%] | EC50 [8] [µM] | efflux ratio [9] | further results |
| --- | --- | --- | --- | --- | --- | --- | --- | --- | --- |
| CCN(Cc1cc(=O)n2nc(C)sc2n1)c1ccc(F)cc1 | 0.83 | 48 | 99 | 3.3 | 92 | 150 | 0.9 | 1.4 | logD [5]: 2.9 |
| C=C(C)c1c(C)sc2nc(CN(CC)c3ccc(F)cc3)cc(=O)n12 | 13 |  | 22 | 43.1 | 75 | 143 | 0.06 |  | Ratio EC50 [18]: > 100 |
| CCNC(=O)c1c(C)sc2nc(CN(CC)c3ccc(F)cc3)cc(=O)n12 |  |  | 28 |  | 10 | 184 | 0.093 | 5.1 | Activity [19]: Active |
| CCN(Cc1cc(=O)n2nc(C)sc2n1)c1ccccc1 | 2 | 35 | 95 | 7.5 | 84 | 150 | 1.9 |  |  |
| CCNC(=O)c1c(C)sc2nc(COc3ccc(F)cc3)cc(=O)n12 |  |  | 15 |  | 11 | 77 | 8.5 | 2 | Activity [20]: inactive |
| CCNC(=O)c1c(C)sc2nc(Cn3nc(C(F)(F)F)cc3Cl)cc(=O)n12 | 73.2 |  | 16 | 37 | 8 | 120 | 0.436 | 11 | Ratio EC50 [21]: 100 |

The remaining compounds from weak to strong by EC50 [8], led by results:

| EC50 [1] [µM] | %max [2] [%] | %max [3] [%] | EC50 [4] [µM] | %max [6] [%] | %max [7] [%] | EC50 [8] [µM] | efflux ratio [9] | Compound | further results |
| --- | --- | --- | --- | --- | --- | --- | --- | --- | --- |
| 23.7 | 40 | 71 | 35.2 | 51 | 91 | 9.34 |  | CCCCc1nn2c(=O)cc(CN(CC)c3ccccc3)nc2s1 |  |
| 9.4 |  | 55 |  | 13 | 173 | 0.088 | 1.1 | CCN(Cc1cc(=O)n2c(C(C)=O)c(C)sc2n1)c1ccc(F)cc1 | Ratio EC50 [18]: 100 |
| 5.5 |  | 88 | 9.1 | 84 |  | 0.021 | 1.1 | N#C[C@@H]1C[C@H]1c1c(C(F)(F)F)sc2nc(Cn3nc(C(F)(F)F)cc3Cl)cc(=O)n12 | fraction unbound [10]: 0.014; fraction unbound [11]: 0.06; EC50 [12]: 6.2 µM; Cp(f) [13]: 17 nM; clearance [14]: 26 mL/min/kg; EC50 [15]: 7.4 µM; half-life [16]: 4 h; bioavailability [17]: 24% |
